Residue numbers refer to the chain shown, from its start. Values joined by “and” are separate entries in the source; they are usually repeats but may differ in a detail not shown here. Equal values may be shown once. Marks after values point to notes of the source that are not given here.
Experiments:
human T94A variant FABP1 = molecular target: T1, human T94A variant FABP1 (Homo sapiens, UniProt P07148, T94A); assay: Isothermal titration calorimetry; type: binding
T1 sequence (P07148 1-127 T94A): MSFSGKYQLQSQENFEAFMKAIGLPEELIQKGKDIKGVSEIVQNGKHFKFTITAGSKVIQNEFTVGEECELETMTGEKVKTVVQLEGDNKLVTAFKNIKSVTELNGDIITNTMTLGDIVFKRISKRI

rat FABP1 [1] = molecular target: T2, rat FABP1 (Rattus norvegicus, UniProt P02692); assay: Isothermal titration calorimetry; type: binding
T2 sequence (P02692 1-127): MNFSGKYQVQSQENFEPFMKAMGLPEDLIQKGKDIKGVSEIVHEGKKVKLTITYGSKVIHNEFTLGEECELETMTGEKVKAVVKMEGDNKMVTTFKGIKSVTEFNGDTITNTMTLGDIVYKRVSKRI

[2] = aqueous; cited from earlier work
human WT FABP1 = molecular target: T3, human WT FABP1 (Homo sapiens, UniProt P07148); assay: Isothermal titration calorimetry; type: binding
T3 sequence (P07148 1-127): T1 sequence (P07148 1-127 T94A) with A94T

rat FABP1 [3] = molecular target: T2, rat FABP1; assay: NBD-cholesterol fluorescence binding assay
Outline: (§1)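 Recombinant FABP1 was titrated into NBD-cholesterol held at 20 nM, below its critical micellar concentration; human proteins ran 0–3.6 μM. Excitation was 490 nm and emission spectra were taken at 515–600 nm, 24°C. Emission maxima came from spectral analysis. Kd and Bmax were obtained by fitting the binding curve to a hyperbola. Data are mean ± SE, n = 3–5.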

human FABP1 T94A variant = molecular target: T4, human FABP1 T94A variant (Homo sapiens, UniProt P07148, T94A); assay: NBD-cholesterol fluorescence binding assay
T4 sequence (P07148 1-127 T94A): T1 sequence (P07148 1-127 T94A)
Outline: as §1

human WT FABP1 T94T = molecular target: T5, human WT FABP1 T94T (Homo sapiens, UniProt P07148); assay: NBD-cholesterol fluorescence binding assay
T5 sequence (P07148 1-127): T1 sequence (P07148 1-127 T94A) with A94T
Outline: as §1

[4] = NBD-cholesterol 20nM bound to protein, excitation 490 nm, 24°C
[5] = NBD-cholesterol 20nM, FABP1 0–3.6 μM, hyperbola fit
[6] = NBD-cholesterol 20nM, FABP1 0–3.6 μM, hyperbola fit, 24°C

Compound: CC(C)CCC[C@@H](C)[C@H]1CC[C@H]2[C@@H]3CC=C4C[C@@H](O)CC[C@]4(C)[C@H]3CC[C@]12C [cholesterol]
- Kd (human T94A variant FABP1): 500 ± 100 nM
- TΔS (human T94A variant FABP1; ITC, 25 °C, pH 8.0): 5.26 ± 0.24 kcal/mol
- n, binding stoichiometry (human T94A variant FABP1; ITC, 25 °C, pH 8.0): 0.7 ± 0.2 mol/mol
- ΔG, Gibbs free energy change (human T94A variant FABP1; ITC, 25 °C, pH 8.0): -10.8 ± 0.72 kcal/mol
- ΔH, enthalpy change (human T94A variant FABP1; ITC, 25 °C, pH 8.0): −23 ± 4 ^b kJ/mol
- fold higher cholesterol-binding affinity than WT FABP1 T94T (human T94A variant FABP1; NBD-cholesterol fluorescence and cholesterol ITC binding assays): 3 fold
- Kd (rat FABP1 [1]): 600 ± 200 nM
- TΔS (rat FABP1 [1]; ITC, 25 °C, pH 8.0): 5.98 ± 0.72 kcal/mol
- n, binding stoichiometry (rat FABP1 [1]; ITC, 25 °C, pH 8.0): 0.9 ± 0.1 mol/mol
- ΔG, Gibbs free energy change (rat FABP1 [1]; ITC, 25 °C, pH 8.0): -9.8 ± 0.48 kcal/mol
- ΔH, enthalpy change (rat FABP1 [1]; ITC, 25 °C, pH 8.0): -3.59 ± 0.24 kcal/mol
- critical micellar concentration [2]: ~30 nM
- Kd (human WT FABP1): 1300 ± 400 nM
- TΔS (human WT FABP1; ITC, 25 °C, pH 8.0): 5.02 ± 0.48 kcal/mol
- n, binding stoichiometry (human WT FABP1; ITC, 25 °C, pH 8.0): 0.8 ± 0.2 mol/mol
- ΔG, Gibbs free energy change (human WT FABP1; ITC, 25 °C, pH 8.0): -9.08 ± 0.72 kcal/mol
- ΔH, enthalpy change (human WT FABP1; ITC, 25 °C, pH 8.0): -4.06 ± 0.48 kcal/mol

Compound: C[C@H](CNc1ccc([N+](=O)[O-])c2nonc12)[C@H]1CC[C@H]2[C@@H]3CC=C4C[C@@H](O)CC[C@]4(C)[C@H]3CC[C@]12C [NBD-cholesterol, 22-(N-(7-nitrobenz-2-oxa-1,3-diazol-4-yl)-amino)-23, 24-bisnor-5-cholen-3β-ol]
- Emission max (rat FABP1 [3]; [4]): 540.7 ± 0.7 nm
- Bmax (fluorescence intensity at saturation) (rat FABP1 [3]; [5]): 68.2 ± 7.1 A.U.
- Kd (rat FABP1 [3]; [6]): 480 ± 120 nM
- fold higher affinity for NBD-cholesterol than WT (human FABP1 T94A variant): more than 3 fold
- fold lower Kd than WT FABP1 T94T (human FABP1 T94A variant): 3.5 fold
- maximal fluorescence intensity lower than when bound to WT FABP1 T94T (human FABP1 T94A variant): ~40%
- shift of maximum emission, T94A variant compared to WT FABP1 T94T (human FABP1 T94A variant): 5 nm
- Emission max (human FABP1 T94A variant; [4]): 549 nm and 548.9 ± 1.0 ^d, ^e nm
- Bmax (fluorescence intensity at saturation) (human FABP1 T94A variant; [5]): 43.4 ± 3.3 ^d, ^e A.U.
- Kd (human FABP1 T94A variant; [6]): 510 ± 150 nM
- Emission max (human WT FABP1 T94T; [4]): 544 nm and 543.9 ± 0.5 ^d nm
- Bmax (fluorescence intensity at saturation) (human WT FABP1 T94T; [5]): 72.4 ± 7.7 A.U.
- Kd (human WT FABP1 T94T; [6]): 1770 ± 430 nM
- blue shift of emission maximum, bound versus aqueous buffer (human WT FABP1 T94T; normalized spectra): ~21 nm

— article PMC4408243 (Biochimica et biophysica acta, 2015)
